Experimental data published in ChEMBL document CHEMBL3098084, “Synthesis and preliminary evaluation of a new fluorine-18 labelled triazine derivative for PET imaging of cannabinoid CB2 receptor” (Bioorg Med Chem Lett, 2014).

What was measured:
Cannabinoid receptor 2 [1] = target: T1, Cannabinoid receptor 2 (Homo sapiens, UniProt P34972); experiment: Binding affinity to human CB2 receptor expressed in CHO cells; assay type: cell-based
Cannabinoid receptor 2 [2] = target: T1, Cannabinoid receptor 2; experiment: Agonist activity at human CB2 receptor expressed in CHO CRE-luc cells; assay type: functional, cell-based
[3] = Cmax in brain of CD-1 mouse at 3 mg/kg, iv after 5 mins; assay type: ADME, organism-based; set-up: dose 3 mg/kg, route intravenous
How it was run: (§1)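 Male CD1 mice got a single intravenous dose of 3 mg/kg. Drug levels were measured in plasma and brain. The first sampling time was 5 min post-dose. Apparent terminal half-life and brain/plasma AUC(0-inf) were derived from the concentration-time profiles.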

[4] = Apparent terminal half life in CD-1 mouse at 3 mg/kg, iv; assay type: ADME, organism-based; set-up: dose 3 mg/kg, route intravenous; conditions: in vivo, read-out: betat1/2(app) (converted); how it was run: as §1
[5] = Drug metabolism in rhesus monkey plasma assessed as compound remaining at 110 +/- 34 MBq, iv after 180 mins by HPLC analysis; assay type: ADME, organism-based, Macaca mulatta; conditions: read-out: Stability
How it was run: (§2)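 Radiotracer [¹⁸F]-d₂-3 (110 34 MBq) was given iv to rhesus macaque or baboon, with arterial blood sampled over 180 min. Parent fraction in plasma was determined by reverse-phase HPLC in a subset of samples. Where used, LPS (0.05 or 0.1 mg/kg) was given iv 4 h before the radiotracer.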

Brain = experiment: Drug uptake in whole brain of baboon neuroinflammation model at 110 +/- 34 MBq, iv after 20 mins by PET imaging analysis; assay type: ADME, organism-based; conditions: papio anubis, in vivo
How it was run: (§3)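 Baboons (Papio anubis) received [¹⁸F]-d₂-3 (110 34 MBq) iv. PET images were acquired over 180 min on a Siemens Biograph mCT camera with arterial blood sampling. Regional time-activity curves (frontal, occipital, temporal and parietal cortex, cerebellum) were expressed as SUV, and whole-brain uptake as percent injected dose. Where used, LPS (0.05 or 0.1 mg/kg) was given iv 4 h before the radiotracer.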

[6] = Drug uptake in temporal cotrex of baboon neuroinflammation model at 110 +/- 34 MBq, iv after 20 mins by PET imaging analysis; assay type: ADME, organism-based, Temporal cortex; conditions: papio anubis, in vivo; how it was run: as §3
[7] = Drug uptake in occipital cotrex of baboon neuroinflammation model at 110 +/- 34 MBq, iv after 20 mins by PET imaging analysis; assay type: ADME, organism-based, Occipital cortex; conditions: papio anubis, in vivo; how it was run: as §3
[8] = Drug uptake in frontal cortex of baboon neuroinflammation model at 110 +/- 34 MBq, iv after 20 mins by PET imaging analysis; assay type: ADME, organism-based; conditions: papio anubis, in vivo; how it was run: as §3
[9] = Drug metabolism in baboon neuroinflammation model plasma assessed as compound remaining at 110 +/- 34 MBq, iv administered 180 mins post LPS-challenge by HPLC analysis; assay type: ADME, organism-based; conditions: papio anubis, read-out: Stability; how it was run: as §2
[10] = Drug uptake in perietal cotrex of baboon neuroinflammation model at 110 +/- 34 MBq, iv after 20 mins by PET imaging analysis; assay type: ADME, organism-based, Parietal cortex; conditions: papio anubis, in vivo; how it was run: as §3
[11] = Drug metabolism in baboon neuroinflammation model plasma assessed as compound remaining at 110 +/- 34 MBq, iv after 180 mins by HPLC analysis; assay type: ADME, organism-based; conditions: papio anubis, read-out: Stability; how it was run: as §2
[12] = Drug uptake in cerebellum of baboon neuroinflammation model at 110 +/- 34 MBq, iv after 20 mins by PET imaging analysis; assay type: ADME, organism-based; conditions: papio anubis, in vivo; how it was run: as §3
Cannabinoid receptor 1 = Cannabinoid receptor 1 (Homo sapiens, UniProt P21554); experiment: Binding affinity to human CB1 receptor
Chain of Cannabinoid receptor 1 (P21554 whole entry): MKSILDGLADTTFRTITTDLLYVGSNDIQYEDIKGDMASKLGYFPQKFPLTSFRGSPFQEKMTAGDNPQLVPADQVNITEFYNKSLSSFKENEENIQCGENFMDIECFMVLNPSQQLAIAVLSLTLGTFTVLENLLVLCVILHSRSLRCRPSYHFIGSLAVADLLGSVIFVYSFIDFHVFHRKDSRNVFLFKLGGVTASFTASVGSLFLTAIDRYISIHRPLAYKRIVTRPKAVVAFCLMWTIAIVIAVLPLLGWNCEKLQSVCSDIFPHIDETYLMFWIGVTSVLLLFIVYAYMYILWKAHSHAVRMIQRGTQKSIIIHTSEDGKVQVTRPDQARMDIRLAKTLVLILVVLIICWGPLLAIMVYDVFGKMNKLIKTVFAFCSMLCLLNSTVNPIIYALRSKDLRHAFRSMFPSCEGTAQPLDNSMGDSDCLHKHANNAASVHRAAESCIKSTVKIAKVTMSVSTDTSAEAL

Cannabinoid receptor 2 [13] = target: T1, Cannabinoid receptor 2; experiment: Binding affinity to human CB2 receptor

T1 sequence (P34972 whole entry): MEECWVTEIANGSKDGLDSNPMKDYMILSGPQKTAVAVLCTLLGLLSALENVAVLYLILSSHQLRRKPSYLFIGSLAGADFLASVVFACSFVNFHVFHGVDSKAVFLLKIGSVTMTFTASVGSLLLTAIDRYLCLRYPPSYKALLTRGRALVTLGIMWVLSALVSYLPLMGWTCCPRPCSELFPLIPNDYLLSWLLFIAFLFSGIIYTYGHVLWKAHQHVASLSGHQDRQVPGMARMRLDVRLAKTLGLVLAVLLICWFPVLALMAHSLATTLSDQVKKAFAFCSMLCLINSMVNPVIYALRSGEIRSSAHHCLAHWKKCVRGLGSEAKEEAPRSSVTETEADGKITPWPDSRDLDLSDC

CC(C)(O)c1cc(-c2nc(NCCc3ccc(F)cc3)nc(OCF)n2)ccc1Cl
IC50 (Cannabinoid receptor 2 [1]): 1.4 nM | EC50 (Cannabinoid receptor 2 [2]): 0.78 nM | Cmax [3]: 2300 ng/g | half-life [4]: 57.6 min

[2H]C([2H])([18F])Oc1nc(NCCc2ccc(F)cc2)nc(-c2ccc(Cl)c(C(C)(C)O)c2)n1
remaining at 3 h [5]: 35% | Drug uptake (Brain): 0.5 %ID | SUV [6]: 0.7 g/mL | SUV [7]: 0.7 g/mL | SUV [8]: 0.7 g/mL | remaining at 3 h [9]: 15% | SUV [10]: 0.7 g/mL | remaining at 3 h [11]: 35% | SUV [12]: 0.7 g/mL

COc1nc(NCCc2ccc(F)cc2)nc(-c2ccc(Cl)c(C(C)(C)O)c2)n1
IC50 (Cannabinoid receptor 1): 300 nM | IC50 (Cannabinoid receptor 2 [13]): 0.58 nM
